Results reported in ChEMBL document CHEMBL1154688, “Selective Kv1.5 blockers: development of (R)-1-(methylsulfonylamino)-3-[2-(4-methoxyphenyl)ethyl]-4-(4-methoxyphenyl)-2-imidazolidinone (KVI-020/WYE-160020) as a potential treatment for atrial arrhythmia” (J Med Chem, 2009).
Converted amounts (≈) assume the structure as drawn.

How the values were obtained:
[1] = target: Potassium voltage-gated channel subfamily A member 5 (Homo sapiens, UniProt P22460); experiment: Inhibition of human Kv1.5 expressed in CHO cells by patch-clamp technique; type: cell-based
Summary of the method: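 Human Kv1.5 stably expressed in CHO cells. IC50 was determined by automated patch clamp on the IonWorks platform.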

[2] = target: Voltage-gated inwardly rectifying potassium channel KCNH2 (Homo sapiens, UniProt Q12809); experiment: Inhibition of human ERG by patch-clamp technique
[3] = Aqueous solubility at pH 7.4 by direct UV method; type: physicochemical; details: aqueous medium
Summary of the method: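 Solubility measured in pH 7.4 buffer with direct UV read-out.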

[4] = Metabolic stability in human liver microsomes assessed as half life; type: ADME, Microsome
Summary of the method: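 Test compound at 1 μM incubated with 1 mg/mL male beagle dog or male human liver microsomal protein. Half-life was determined from compound loss.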

CYP3A4 = CYP3A4 (Homo sapiens, UniProt P08684); experiment: Inhibition of CYP3A4 at 3 uM by fluorescent method; type: ADME
Summary of the method: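 CYP3A4 inhibition measured by a fluorescent method.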

Chain of Voltage-gated inwardly rectifying potassium channel KCNH2 (Q12809 whole entry): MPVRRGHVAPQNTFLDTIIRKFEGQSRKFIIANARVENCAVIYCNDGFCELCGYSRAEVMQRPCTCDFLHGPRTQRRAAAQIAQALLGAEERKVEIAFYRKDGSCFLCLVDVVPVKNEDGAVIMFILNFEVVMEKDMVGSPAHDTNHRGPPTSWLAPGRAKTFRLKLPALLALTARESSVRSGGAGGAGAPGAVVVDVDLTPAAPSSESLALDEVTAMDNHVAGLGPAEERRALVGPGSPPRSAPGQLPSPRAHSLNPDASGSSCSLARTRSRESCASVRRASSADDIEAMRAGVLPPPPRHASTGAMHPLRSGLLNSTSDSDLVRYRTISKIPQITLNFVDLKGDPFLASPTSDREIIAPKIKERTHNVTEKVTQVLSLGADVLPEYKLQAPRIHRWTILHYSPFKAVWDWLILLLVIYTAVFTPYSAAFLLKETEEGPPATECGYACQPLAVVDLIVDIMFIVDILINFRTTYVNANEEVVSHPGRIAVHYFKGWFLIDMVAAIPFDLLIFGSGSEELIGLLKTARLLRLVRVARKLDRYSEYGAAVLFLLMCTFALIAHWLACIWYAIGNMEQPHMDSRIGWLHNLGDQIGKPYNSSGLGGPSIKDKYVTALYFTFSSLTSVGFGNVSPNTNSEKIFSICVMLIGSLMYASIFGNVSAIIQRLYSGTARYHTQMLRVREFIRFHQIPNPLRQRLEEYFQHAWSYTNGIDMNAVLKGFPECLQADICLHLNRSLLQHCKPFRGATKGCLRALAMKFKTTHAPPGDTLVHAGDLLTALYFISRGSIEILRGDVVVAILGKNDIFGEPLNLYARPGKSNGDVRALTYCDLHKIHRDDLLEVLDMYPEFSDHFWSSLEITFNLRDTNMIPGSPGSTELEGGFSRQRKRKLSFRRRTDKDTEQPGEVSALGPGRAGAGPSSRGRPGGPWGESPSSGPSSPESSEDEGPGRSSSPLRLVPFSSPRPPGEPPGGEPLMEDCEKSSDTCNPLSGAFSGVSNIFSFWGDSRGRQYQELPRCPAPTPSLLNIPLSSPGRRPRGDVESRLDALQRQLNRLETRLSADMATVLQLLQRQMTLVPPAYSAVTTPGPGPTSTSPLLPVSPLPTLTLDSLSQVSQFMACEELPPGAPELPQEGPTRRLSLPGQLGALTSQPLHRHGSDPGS
Chain of Potassium voltage-gated channel subfamily A member 5 (P22460 whole entry): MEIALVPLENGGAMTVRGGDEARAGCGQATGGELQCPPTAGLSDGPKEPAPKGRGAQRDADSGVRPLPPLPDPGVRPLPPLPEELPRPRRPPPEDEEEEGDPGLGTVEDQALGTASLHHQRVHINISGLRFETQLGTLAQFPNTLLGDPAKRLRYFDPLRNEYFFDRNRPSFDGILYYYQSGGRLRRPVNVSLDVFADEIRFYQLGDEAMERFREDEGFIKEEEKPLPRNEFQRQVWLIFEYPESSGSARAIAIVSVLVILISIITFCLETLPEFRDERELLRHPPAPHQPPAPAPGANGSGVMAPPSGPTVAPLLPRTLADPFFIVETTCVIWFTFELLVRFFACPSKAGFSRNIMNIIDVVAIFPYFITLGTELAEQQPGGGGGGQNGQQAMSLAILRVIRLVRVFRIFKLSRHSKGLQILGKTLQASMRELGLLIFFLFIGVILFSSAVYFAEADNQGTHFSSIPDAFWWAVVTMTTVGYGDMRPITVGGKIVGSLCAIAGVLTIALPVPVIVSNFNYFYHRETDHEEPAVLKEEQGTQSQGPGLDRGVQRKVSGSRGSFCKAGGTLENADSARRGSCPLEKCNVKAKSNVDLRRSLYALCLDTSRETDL
Chain of CYP3A4 (P08684 whole entry): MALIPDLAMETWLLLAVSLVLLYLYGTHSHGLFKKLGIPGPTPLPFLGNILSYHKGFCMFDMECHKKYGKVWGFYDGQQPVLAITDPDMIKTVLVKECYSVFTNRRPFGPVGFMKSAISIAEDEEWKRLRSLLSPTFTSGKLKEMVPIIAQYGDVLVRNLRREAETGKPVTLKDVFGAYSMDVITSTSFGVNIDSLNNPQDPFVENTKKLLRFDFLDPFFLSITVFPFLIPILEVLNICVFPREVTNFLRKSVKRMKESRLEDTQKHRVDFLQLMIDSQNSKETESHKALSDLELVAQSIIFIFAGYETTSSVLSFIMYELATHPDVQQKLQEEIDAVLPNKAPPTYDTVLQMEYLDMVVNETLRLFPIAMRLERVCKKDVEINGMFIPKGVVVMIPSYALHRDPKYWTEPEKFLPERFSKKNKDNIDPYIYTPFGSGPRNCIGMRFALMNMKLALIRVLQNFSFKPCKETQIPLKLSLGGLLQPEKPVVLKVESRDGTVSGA

Which results are given for `COc1ccc(CCN2C(=O)N(NS(C)(=O)=O)C[C@@H]2c2ccc(OC)cc2)cc1`?
IC50 [1]: 0.33 µM; IC50 [2]: 26.7 µM; solubility [3]: 0.1 mg/mL (≈ 238 µM); half-life [4]: 16 min; inhibition at 3 µM (CYP3A4): 50%

For `COc1ccc(CCN2C(=O)N(NS(=O)(=O)CF)C[C@@H]2c2ccc(OC)cc2)cc1`, which IC50 [1] is on record?
The IC50 was 0.9 µM.

And the IC50 [2]?
The IC50 was 28.3 µM.

And the solubility [3]?
Its solubility is 0.1 mg/mL (≈ 229 µM).

And the half-life [4]?
Its half-life is 13 min.

What about the inhibition at 3 µM (CYP3A4) of the same molecule?
Its inhibition at 3 µM is 0%.

Which IC50 [1] does the source give for `COc1ccc(CCN2C(=O)N(NS(C)(=O)=O)CC2c2ccc(Cl)cc2)cc1` (configuration not stated) here?
Its IC50 is 0.2 µM.

What about the solubility [3] of the same molecule?
The solubility was 0.004 mg/mL (≈ 9.44 µM).

What about the half-life [4] of the same molecule?
Its half-life is 30 min.

What about the inhibition at 3 µM (CYP3A4) of the same molecule?
Its inhibition at 3 µM is 27%.

For `COc1ccc([C@H]2CN(NS(C)(=O)=O)C(=O)N2CCc2ccc(OC(F)(F)F)cc2)cc1`, which IC50 [1] is on record?
Its IC50 is 0.52 µM.

And the IC50 [2]?
The IC50 was 5.6 µM.

What about the solubility [3] of the same molecule?
The solubility was 0.004 mg/mL (≈ 8.45 µM).

What about the half-life [4] of the same molecule?
The half-life was 15 min.

And the inhibition at 3 µM (CYP3A4)?
The inhibition at 3 µM was 53%.

With `COc1ccc(CCN2C(=O)N(NS(C)(=O)=O)CC2c2ccc(C3CC3)cc2)cc1` (configuration not stated) as the molecule, how does the IC50 [1] read?
Its IC50 is 0.16 µM.

And the IC50 [2]?
Its IC50 is 8.4 µM.

What about the solubility [3] of the same molecule?
The solubility was 0.001 mg/mL (≈ 2.33 µM).

What about the half-life [4] of the same molecule?
Its half-life is 30 min.

And the inhibition at 3 µM (CYP3A4)?
The inhibition at 3 µM was 78%.

Which IC50 [1] does the source give for `COCCOc1ccc(C2CN(NS(C)(=O)=O)C(=O)N2CCc2ccc(OC)cc2)cc1` (configuration not stated) here?
Its IC50 is 7.45 µM.

And the solubility [3]?
The solubility was 0.1 mg/mL (≈ 216 µM).

What about the half-life [4] of the same molecule?
Its half-life is 30 min.

And the inhibition at 3 µM (CYP3A4)?
Its inhibition at 3 µM is 50%.

What does the source list for `COc1ccc(CCN2C(=O)N(NS(=O)(=O)CC#N)C[C@@H]2c2ccc(OC)cc2)cc1`?
IC50 [1]: 0.23 µM; IC50 [2]: 33 µM; solubility [3]: 0.1 mg/mL (≈ 225 µM); half-life [4]: 21 min; inhibition at 3 µM (CYP3A4): 7%

For `COc1ccc(CCCN2C(=O)N(NS(C)(=O)=O)C[C@@H]2c2ccc(OC)cc2)cc1`, which IC50 [1] is on record?
The IC50 was 0.1 µM.

What about the IC50 [2] of the same molecule?
The IC50 was 14.1 µM.

What about the solubility [3] of the same molecule?
The solubility was 0.018 mg/mL (≈ 41.5 µM).

And the half-life [4]?
The half-life was 29 min.

And the inhibition at 3 µM (CYP3A4)?
Its inhibition at 3 µM is 84%.

What does the source list for `COc1ccc(CCN2C(=O)N(NS(=O)(=O)Cc3cccnc3)C[C@@H]2c2ccc(OC)cc2)cc1`?
IC50 [1]: 0.6 µM; solubility [3]: 0.023 mg/mL (≈ 46.3 µM); half-life [4]: 3 min; inhibition at 3 µM (CYP3A4): 90%
